Laboratory results from paper PMC9298202 (Chemmedchem, 2021).

Tests used:
[1] = test system: Trypanosoma cruzi SN3 epimastigote forms; test: Epimastigote assay, T. cruzi SN3; assay type: cell-based
Summary of the method: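 SN3 epimastigotes (Rhodnius prolixus isolate, Colombia) were grown at 28 °C in Grace's Insect Medium + 10% inactivated FBS. Exponential-phase cells were plated at 5×10^4 parasites/well with test compound in MTL medium at 100, 50, 25, 12,5 and 6,25 µM. Counts after 72 h used a Neubauer chamber. IC50 came from linear regression of Kc values; SI = Vero IC50/epimastigote IC50.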

[2] = test system: Leishmania infantum amastigote forms; test: In vitro activity on amastigote; assay type: cell-based
[3] = test system: Leishmania infantum promastigote forms; test: In vitro activity on promastigote; assay type: cell-based
[4] = test system: Leishmania braziliensis promastigote forms; test: In vitro activity on promastigote; assay type: cell-based
Summary of the method: (§1)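 Extracellular promastigotes were tested at 1, 10, 25 and 200 µM, and IC50 was derived by linear regression from Kc values, averaging four determinations.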

[5] = test system: Fe-SOD in T. cruzi epimastigotes; test: Fe-SOD inhibition, T. cruzi; assay type: biochemical, Trypanosoma cruzi; conditions: extent reached in the tested concentration range (Figure 9)
Summary of the method: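 Promastigotes or T. cruzi epimastigotes were grown in MTL (HBSS + 10% heat-inactivated FBS) at 26 °C to ~1×10^7/mL. Log-phase cells were pelleted and held 24 h at 27 °C to excrete SOD. Filtered supernatant was fractionated with 35% then 85% ammonium sulphate and desalted on Sephadex G-25. Activity was measured as NBT reduction (methionine, riboflavin, Triton X-100) at 560 nm before and after 10 min UV illumination.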

[6] = test system: Trypanosoma cruzi SN3 amastigote forms; test: Amastigote assay, T. cruzi SN3; assay type: cell-based
Summary of the method: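 Vero cells in RPMI + 10% inactivated FBS (37 °C, 5% CO2) were seeded at 1×10^4 cells/well on coverslips for 2 days. They were infected 10:1 with SN3 metacyclic forms, obtained by 12-day culture of epimastigotes at 28 °C in modified Grace's medium (~40% metacyclic). After 24 h, cells were washed and exposed to 6.25–100 µM for 72 h. Giemsa-stained amastigotes were counted; IC50 from four determinations; SI used Vero IC50.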

J774.2 macrophages = test: Cytotoxicity in J774.2 macrophages; assay type: cell-based; conditions: Mus musculus, J774.2, 72 h, read-out: Toxicity in macrophages IC50
[7] = test system: Leishmania braziliensis amastigote forms; test: In vitro activity on amastigote; assay type: cell-based
Summary of the method: (§2)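 J774.2 macrophages were infected with promastigotes, which became intracellular amastigotes within 1 day; test compounds were then added. IC50 came from linear regression of Kc values at 1, 10, 25 and 200 µM, averaging four determinations.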

[8] = test system: Leishmania donovani promastigote forms; test: In vitro activity on promastigote; assay type: cell-based
Summary of the method: as §1

[9] = test system: Trypanosoma cruzi SN3 trypomastigote forms; test: Trypomastigote activity, T. cruzi SN3; assay type: cell-based
Vero cells = test: Cytotoxicity in Vero cells; assay type: cell-based; conditions: Chlorocebus sabaeus, Vero, 72 h, read-out: Vero cells toxicity IC50
Summary of the method: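 Vero cells were grown in RPMI + 10% inactivated FBS at 37 °C in humidified 5% CO2. They were resuspended at 1×10^5 cells/mL, cultured 2 days, then given fresh medium with test compound for 72 h. Viability was read by flow cytometry. IC50 was derived by linear regression from Kc values; results average four determinations.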

[10] = test system: Leishmania donovani amastigote forms; test: In vitro activity on amastigote; assay type: cell-based
Summary of the method: as §2

[11] = T. cruzi SN3, IC50 Vero cell toxicity/IC50 activity
[12] = L. infantum, IC50 macrophages toxicity/IC50 activity
[13] = L. braziliensis, IC50 macrophages toxicity/IC50 activity
[14] = L. donovani, IC50 macrophages toxicity/IC50 activity

c1ccc2c(NCCCn3ccnc3)ncnc2c1 [3 b, N ‐[3‐(1H‐imidazol‐1‐yl)propyl]quinazolin‐4‐amine]
Selectivity index Epimastigote forms [1, 11]: 13 | IC50 ([1]; Trypanosoma cruzi, read-out: Activity IC50 Epimastigote forms): 9.4 ± 0.7 µM | Selectivity index Amastigote forms [2, 12]: 4 | IC50 ([2]; Leishmania infantum, read-out: Activity IC50 Amastigote forms): 11.9 ± 0.7 µM | Selectivity index Promastigote forms [3, 12]: 3 | IC50 ([3]; Leishmania infantum, read-out: Activity IC50 Promastigote forms): 14.7 ± 0.6 µM | Selectivity index Promastigote forms [4, 13]: 6 | IC50 ([4]; Leishmania braziliensis, read-out: Activity IC50 Promastigote forms): 7.6 ± 0.5 µM | extent of inhibition of enzyme activity [5]: approximately 50% | Selectivity index Amastigote forms [6, 11]: 50 | IC50 ([6]; Trypanosoma cruzi, read-out: Activity IC50 Amastigote forms): 2.4 µM | IC50 (J774.2 macrophages): 45.9 ± 2.8 µM | Selectivity index Amastigote forms [7, 13]: 7 | IC50 ([7]; Leishmania braziliensis, read-out: Activity IC50 Amastigote forms): 6.6 ± 0.6 µM | Selectivity index Promastigote forms [8, 14]: 23 | IC50 ([8]; Leishmania donovani, read-out: Activity IC50 Promastigote forms): 2 ± 0.4 µM | Selectivity index Trypomastigote forms [9, 11]: 93 | IC50 ([9]; Trypanosoma cruzi, read-out: Activity IC50 Trypomastigote forms): 1.3 ± 0.6 µM | IC50 (Vero cells): 121 ± 6.3 µM | Selectivity index Amastigote forms [10, 14]: 17 | IC50 ([10]; Leishmania donovani, read-out: Activity IC50 Amastigote forms): 2.7 ± 0.3 µM
